One block for each molecule: values may come before it. Activity calls are given as the source filed them. The rule behind the calls is not given here.
Experiments:
[1] = Ratio of drug level in rat cerebrospinal fluid to unbound fraction in rat plasma; assay type: ADME, CSF/Plasma; settings: in vivo
Mus musculus = test: Reversal of cognitive deficits in contextual fear conditioning in mouse at 10 mg/kg, ip after 24 hrs in presence of Scopolamine; assay type: functional, organism-based; design: dose 10 mg/kg
Outline: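 Mouse contextual fear conditioning (episodic memory model); mice given scopolamine before exposure to novel environment; test agent 10 mg/kg ip; reversal compared with scopolamine-alone group; plasma levels sampled.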

Homo sapiens [2] = species on record: Homo sapiens; test: Protein binding in human plasma; settings: read-out: PPB (converted)
[3] = biological target: T1, Muscarinic acetylcholine receptor M1 (Homo sapiens) (UniProt P11229); test: Allosteric modulator activity at human muscarinic M1 receptor expressed in CHO cells assessed as potentiation of acetylcholine-induced calcium mobilization at 1 uM by FLIPR assay; assay type: functional, cell-based
T1 sequence (whole entry): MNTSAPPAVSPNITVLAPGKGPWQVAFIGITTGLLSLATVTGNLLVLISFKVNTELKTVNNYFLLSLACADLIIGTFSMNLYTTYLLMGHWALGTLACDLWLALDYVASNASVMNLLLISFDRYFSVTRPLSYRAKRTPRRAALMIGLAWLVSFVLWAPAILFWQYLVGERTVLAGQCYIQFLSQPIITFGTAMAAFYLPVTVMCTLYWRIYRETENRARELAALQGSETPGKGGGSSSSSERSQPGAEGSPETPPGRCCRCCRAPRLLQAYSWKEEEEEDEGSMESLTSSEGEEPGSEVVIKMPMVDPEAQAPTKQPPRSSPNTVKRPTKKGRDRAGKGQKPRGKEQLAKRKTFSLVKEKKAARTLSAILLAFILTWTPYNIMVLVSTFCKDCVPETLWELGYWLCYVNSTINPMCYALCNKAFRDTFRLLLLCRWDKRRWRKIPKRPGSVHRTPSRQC
Outline: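 CHO cells expressing human M1; acetylcholine dose response run with fixed 1 µM potentiator (also 0.01–100 µM series), calcium mobilization by FLIPR; fold left-shift of acetylcholine curve recorded.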

[4] = biological target: T1, Muscarinic acetylcholine receptor M1 (Homo sapiens); test: Allosteric modulator activity at human muscarinic M1 receptor expressed in CHO cells assessed as potentiation of acetylcholine-induced calcium mobilization by FLIPR assay; assay type: functional, cell-based
[5] = Ratio of drug level in brain to plasma in Sprague-Dawley rat at 10 mg/kg, po; assay type: ADME, organism-based; design: dose 10 mg/kg, route oral
Outline: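 Sprague–Dawley rats dosed orally at 10 mg/kg in 0.5% methocel; brain to plasma level ratio; interanimal variability under 20%.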

[6] = Plasma concentration in ip dosed mouse after 24 hrs
[7] = biological target: T1, Muscarinic acetylcholine receptor M1 (Homo sapiens); test: Agonist activity at human muscarinic M1 receptor expressed in CHO cells assessed as potentiation of acetylcholine-induced calcium mobilization at >= 10 uM by FLIPR assay; assay type: functional, cell-based
[8] = Fraction unbound in rat plasma; assay type: ADME, cell-free
Outline: (§1)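 Binding in rat and human serum/plasma measured by equilibrium dialysis.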

Plasma = test: Fraction unbound in human plasma; assay type: ADME, cell-free; outline: as §1
Homo sapiens [9] = species on record: Homo sapiens; test: Protein binding in human plasma; settings: read-out: PPB (converted); remark: listed apart in the source
[10] = Protein binding in rat plasma; assay type: ADME, cell-free; settings: read-out: PPB (converted); outline: as §1
Homo sapiens [11] = species on record: Homo sapiens; test: Fraction unbound in human plasma

SMILES: O=C(O)c1cn(Cc2ccc(-n3cccn3)cc2)c2c(F)ccc(F)c2c1=O
Ratio [1]: 0.1 | Activity (Mus musculus): Active | fraction unbound (Homo sapiens [2]): 0.043 | fold change (FC) [3]: 46 | Activity [4]: 171 nM | Kp [5]: 0.03 | concentration at 24 h [6]: 9 µM | Activity [7]: Active

SMILES: O=C(O)c1cn(Cc2ccc(-n3cnc4ccccc43)cc2)c2cccc(F)c2c1=O
fraction unbound (Homo sapiens [2]): 0.084 | fraction unbound [8]: 0.039 | Activity [4]: 96 nM | Fu (Plasma): 9%

SMILES: O=C(O)c1cn(Cc2ccc(-n3cccn3)cn2)c2c(F)cccc2c1=O
Activity [4]: 1400 nM

SMILES: O=C(O)c1cn(Cc2ccc(-n3ccc4ncccc43)cc2)c2cccc(F)c2c1=O
Activity [4]: 150 nM

SMILES: O=C(O)c1cn(Cc2ccc(-n3cccn3)cc2)c2c(F)cccc2c1=O
Activity [4]: 96 nM

SMILES: O=C(O)c1cn(Cc2ccc(-n3cnc(-c4ccccc4)c3)cc2)c2cccc(F)c2c1=O
Activity [4]: 39 nM

SMILES: O=C(O)c1cn(Cc2ccc(-n3cccn3)nc2)c2c(F)cccc2c1=O
Activity [4]: 864 nM

SMILES: O=C(O)c1cn(Cc2ccc(-n3cccn3)nn2)c2c(F)cccc2c1=O
Activity [4]: 24000 nM

SMILES: Cc1nn(-c2ccc(Cn3cc(C(=O)O)c(=O)c4c(F)cccc43)cc2)c2ccccc12
Activity [4]: 620 nM

SMILES: COc1ccc(Cn2cc(C(=O)O)c(=O)c3ccccc32)cc1
Activity [4]: 660 nM

Continued, values first:

fraction unbound (Homo sapiens [2]): 0.111 | Activity [4]: 140 nM
SMILES: Cc1cn(-c2ccc(Cn3cc(C(=O)O)c(=O)c4c(F)cccc43)cc2)cn1

Activity [4]: 290 nM
SMILES: O=C(O)c1cn(Cc2ccc(-n3ccc(C(F)(F)F)n3)cc2)c2cccc(F)c2c1=O

fraction unbound (Homo sapiens [2]): 0.162 | Activity [4]: 110 nM
SMILES: O=C(O)c1cn(Cc2ccc(-n3ccnc3)cc2)c2cccc(F)c2c1=O

Activity [4]: 250 nM
SMILES: O=C(O)c1cn(Cc2ccc(-n3ccc4ccccc43)cc2)c2cccc(F)c2c1=O

Activity [4]: 2900 nM
SMILES: Cc1ccnn1-c1ccc(Cn2cc(C(=O)O)c(=O)c3c(F)cccc32)cc1

Activity [4]: 181 nM | fraction unbound (Homo sapiens [9]): 0.003 | fraction unbound [10]: 0.003
SMILES: O=C(O)c1cn(Cc2ccc(-n3cccc3)cc2)c2cccc(F)c2c1=O

Ratio [1]: 0.05 | fraction unbound [8]: 0.1 | Activity [4]: 94 nM | Kp [5]: 0.04 | fraction unbound (Homo sapiens [11]): 0.1 | fraction unbound (Homo sapiens [9]): 0.116 | fraction unbound [10]: 0.116
SMILES: O=C(O)c1cn(Cc2ccc(-n3cccn3)cc2)c2cccc(F)c2c1=O

Activity [4]: 228 nM
SMILES: O=C(O)c1cn(Cc2ccc(-n3nnc4ccccc43)cc2)c2cccc(F)c2c1=O

Activity [4]: 90 nM
SMILES: O=C(O)c1cn(Cc2ccc(-n3ccc4cccnc43)cc2)c2cccc(F)c2c1=O

Activity [4]: 36 nM | fraction unbound (Homo sapiens [9]): 0.057 | fraction unbound [10]: 0.057
SMILES: Cc1ccn(-c2ccc(Cn3cc(C(=O)O)c(=O)c4c(F)cccc43)cc2)n1

Activity [4]: 2500 nM
SMILES: O=C(O)c1cn(Cc2ccc(N3CCCC3=O)cc2)c2cccc(F)c2c1=O

fraction unbound (Homo sapiens [2]): 0.031 | Activity [4]: 160 nM
SMILES: O=C(O)c1cn(Cc2ccc(-n3ccc4cnccc43)cc2)c2cccc(F)c2c1=O

Activity [4]: 920 nM
SMILES: Cc1nccn1-c1ccc(Cn2cc(C(=O)O)c(=O)c3c(F)cccc32)cc1

Activity [4]: 500 nM | fraction unbound (Homo sapiens [9]): 0.224 | fraction unbound [10]: 0.116
SMILES: O=C(O)c1cn(Cc2ccc(N3CCOC3=O)cc2)c2cccc(F)c2c1=O
